In test [1] the target is Insulin-like growth factor 1 receptor (Homo sapiens) (UniProt P08069). Kind of test: Inhibition of human recombinant IGF1R at 40 nM in presence of ATP by radiometric assay relative to control.
In test [2] the target is T1, Mitogen-activated protein kinase kinase kinase 5 (Homo sapiens) (UniProt Q99683).
T1 sequence (whole entry): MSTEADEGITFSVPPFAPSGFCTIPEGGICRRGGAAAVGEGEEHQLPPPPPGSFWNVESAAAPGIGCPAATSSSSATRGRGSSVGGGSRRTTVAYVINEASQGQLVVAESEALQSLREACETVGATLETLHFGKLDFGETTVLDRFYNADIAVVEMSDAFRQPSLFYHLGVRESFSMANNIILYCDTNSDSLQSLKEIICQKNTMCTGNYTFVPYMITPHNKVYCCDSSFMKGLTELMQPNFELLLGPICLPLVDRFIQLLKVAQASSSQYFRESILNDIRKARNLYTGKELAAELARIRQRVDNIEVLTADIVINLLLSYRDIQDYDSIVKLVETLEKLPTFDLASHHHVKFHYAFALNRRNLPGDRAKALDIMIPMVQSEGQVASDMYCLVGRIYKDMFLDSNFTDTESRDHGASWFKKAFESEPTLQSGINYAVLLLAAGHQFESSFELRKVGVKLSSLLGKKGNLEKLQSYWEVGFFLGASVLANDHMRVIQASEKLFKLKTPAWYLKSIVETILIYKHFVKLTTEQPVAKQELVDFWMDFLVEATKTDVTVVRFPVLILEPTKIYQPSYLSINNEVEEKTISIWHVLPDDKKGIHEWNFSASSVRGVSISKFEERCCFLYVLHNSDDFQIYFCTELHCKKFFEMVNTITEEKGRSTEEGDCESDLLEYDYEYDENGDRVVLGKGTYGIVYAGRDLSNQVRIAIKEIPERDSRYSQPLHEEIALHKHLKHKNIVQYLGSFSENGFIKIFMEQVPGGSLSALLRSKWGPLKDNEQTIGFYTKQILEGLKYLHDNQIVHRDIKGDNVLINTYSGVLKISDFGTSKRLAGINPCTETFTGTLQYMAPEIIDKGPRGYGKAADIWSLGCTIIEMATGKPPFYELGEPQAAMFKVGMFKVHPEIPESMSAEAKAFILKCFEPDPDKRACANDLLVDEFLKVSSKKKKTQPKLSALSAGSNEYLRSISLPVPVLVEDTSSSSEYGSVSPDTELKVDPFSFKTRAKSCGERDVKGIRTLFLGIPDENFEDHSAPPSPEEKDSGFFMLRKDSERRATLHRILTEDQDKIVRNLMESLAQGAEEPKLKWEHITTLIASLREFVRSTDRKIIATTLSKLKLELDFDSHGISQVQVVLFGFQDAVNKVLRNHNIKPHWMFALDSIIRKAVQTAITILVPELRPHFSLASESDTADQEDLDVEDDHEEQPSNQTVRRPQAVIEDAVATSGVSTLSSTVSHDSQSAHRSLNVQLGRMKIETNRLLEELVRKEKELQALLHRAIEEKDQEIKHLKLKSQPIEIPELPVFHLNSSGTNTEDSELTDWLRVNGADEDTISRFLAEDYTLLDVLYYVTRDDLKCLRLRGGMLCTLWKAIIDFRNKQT
Kind of test: Inhibition of human recombinant MAP3K5 at 40 nM in presence of ATP by radiometric assay relative to control.

The target of test [3] is Ribosomal protein S6 kinase alpha-6 (Homo sapiens) (UniProt Q9UK32). Kind of test: Inhibition of human recombinant RSK4 at 40 nM related to control ULK1.
Test [4] has as its target Myosin light chain kinase, smooth muscle (Homo sapiens) (UniProt Q15746). Kind of test: Inhibition of human recombinant smMLCK at 40 nM related to control ULK1.
Test [5] concerns the target Epidermal growth factor receptor (Homo sapiens) (UniProt P00533). Kind of test: Inhibition of human recombinant EGFR at 40 nM in presence of ATP by radiometric assay relative to control.
In test [6] the target is Homeodomain-interacting protein kinase 2 (Homo sapiens) (UniProt Q9H2X6). Kind of test: Inhibition of human recombinant HIPK2 at 40 nM in presence of ATP by radiometric assay relative to control.
Test [7] concerns the target T2, Serine/threonine-protein kinase ICK (Homo sapiens) (UniProt Q9UPZ9).
T2 sequence (whole entry): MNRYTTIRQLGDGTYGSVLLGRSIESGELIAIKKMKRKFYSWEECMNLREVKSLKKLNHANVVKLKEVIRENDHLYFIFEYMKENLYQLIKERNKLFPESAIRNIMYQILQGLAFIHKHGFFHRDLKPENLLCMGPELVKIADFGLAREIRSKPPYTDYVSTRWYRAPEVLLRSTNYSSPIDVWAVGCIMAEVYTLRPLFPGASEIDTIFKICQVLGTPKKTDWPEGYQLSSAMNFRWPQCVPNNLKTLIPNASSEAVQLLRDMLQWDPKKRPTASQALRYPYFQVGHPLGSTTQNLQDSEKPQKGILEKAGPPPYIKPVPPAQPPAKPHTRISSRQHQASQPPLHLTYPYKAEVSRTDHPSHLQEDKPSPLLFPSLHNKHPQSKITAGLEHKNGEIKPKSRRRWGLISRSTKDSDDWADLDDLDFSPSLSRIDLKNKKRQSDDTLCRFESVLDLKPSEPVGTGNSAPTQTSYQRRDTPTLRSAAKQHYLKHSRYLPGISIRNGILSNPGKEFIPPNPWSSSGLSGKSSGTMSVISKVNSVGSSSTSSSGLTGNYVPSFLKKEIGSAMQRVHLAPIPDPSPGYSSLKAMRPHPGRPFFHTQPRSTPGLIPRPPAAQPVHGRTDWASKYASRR
Kind of test: Inhibition of human recombinant ICK at 500 nM in presence of ATP by radiometric assay relative to control.

For test [8], the target named is Serine/threonine-protein kinase 32C (Homo sapiens) (UniProt Q86UX6). Kind of test: Inhibition of human recombinant YANK3 at 15 nM in presence of ATP by radiometric assay relative to control.
The target of test [9] is Receptor tyrosine-protein kinase erbB-2 (Homo sapiens) (UniProt P04626). Kind of test: Inhibition of human recombinant ErbB2 at 15 nM in presence of ATP by radiometric assay relative to control.
Test [10] concerns the target Calcium/calmodulin-dependent protein kinase type II subunit beta (Homo sapiens) (UniProt Q13554). Kind of test: Inhibition of human recombinant CaMK2b at 15 nM in presence of ATP by radiometric assay relative to control.
The target in test [11] is Serine/threonine-protein kinase 24 (Homo sapiens) (UniProt Q9Y6E0). Kind of test: Inhibition of human recombinant MST3 at 15 nM related to control ULK1.
Test [12] addresses Serine/threonine-protein kinase ATR (Homo sapiens) (UniProt Q13535). Kind of test: Inhibition of human recombinant ATR at 15 nM in presence of ATP by radiometric assay relative to control. An outline of the steps:
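Panel of 327 recombinant human kinases, each assayed in vitro by radiometric activity assay in duplicate at a single inhibitor concentration per compound, chosen with reference to its ULK1 inhibition. Activity remaining was expressed as percent of vehicle control, and percent inhibition was calculated as 100 minus percent activity remaining.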

Molecules are shown by their SMILES.

Sequence of Serine/threonine-protein kinase 24 (Homo sapiens) (Q9Y6E0 whole entry, looked up): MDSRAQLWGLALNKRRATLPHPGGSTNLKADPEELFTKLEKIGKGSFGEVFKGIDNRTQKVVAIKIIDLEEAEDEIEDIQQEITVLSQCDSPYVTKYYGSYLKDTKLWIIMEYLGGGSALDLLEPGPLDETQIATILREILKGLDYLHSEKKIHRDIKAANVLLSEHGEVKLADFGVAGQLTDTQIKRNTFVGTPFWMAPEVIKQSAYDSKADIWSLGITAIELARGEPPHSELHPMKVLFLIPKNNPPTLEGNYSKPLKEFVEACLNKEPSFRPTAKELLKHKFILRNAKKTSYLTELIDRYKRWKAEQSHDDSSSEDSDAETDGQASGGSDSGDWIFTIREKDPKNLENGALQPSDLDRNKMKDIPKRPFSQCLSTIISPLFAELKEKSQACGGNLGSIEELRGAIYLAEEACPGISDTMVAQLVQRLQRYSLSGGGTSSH
Sequence of Insulin-like growth factor 1 receptor (Homo sapiens) (P08069 31-736 limits assumed): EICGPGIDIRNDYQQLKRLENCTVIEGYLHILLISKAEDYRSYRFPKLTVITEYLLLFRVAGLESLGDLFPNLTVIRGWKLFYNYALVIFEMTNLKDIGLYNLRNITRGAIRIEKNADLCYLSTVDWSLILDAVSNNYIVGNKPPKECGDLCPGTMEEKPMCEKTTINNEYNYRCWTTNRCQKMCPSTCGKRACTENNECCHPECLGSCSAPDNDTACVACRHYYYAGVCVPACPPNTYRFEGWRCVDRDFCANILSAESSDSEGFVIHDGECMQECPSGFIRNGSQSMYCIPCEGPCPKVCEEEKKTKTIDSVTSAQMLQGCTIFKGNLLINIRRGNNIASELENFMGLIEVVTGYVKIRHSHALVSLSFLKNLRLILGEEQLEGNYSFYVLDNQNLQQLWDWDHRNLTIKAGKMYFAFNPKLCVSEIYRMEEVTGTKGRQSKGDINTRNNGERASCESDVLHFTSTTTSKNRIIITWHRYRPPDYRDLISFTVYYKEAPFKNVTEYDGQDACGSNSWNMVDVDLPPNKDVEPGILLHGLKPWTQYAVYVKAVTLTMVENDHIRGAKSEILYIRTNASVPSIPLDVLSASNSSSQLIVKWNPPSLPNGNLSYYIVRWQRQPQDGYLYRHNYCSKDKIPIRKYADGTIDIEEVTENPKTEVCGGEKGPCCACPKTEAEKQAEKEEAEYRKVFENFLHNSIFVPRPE
Sequence of Insulin-like growth factor 1 receptor (Homo sapiens) (P08069 741-1367 limits assumed): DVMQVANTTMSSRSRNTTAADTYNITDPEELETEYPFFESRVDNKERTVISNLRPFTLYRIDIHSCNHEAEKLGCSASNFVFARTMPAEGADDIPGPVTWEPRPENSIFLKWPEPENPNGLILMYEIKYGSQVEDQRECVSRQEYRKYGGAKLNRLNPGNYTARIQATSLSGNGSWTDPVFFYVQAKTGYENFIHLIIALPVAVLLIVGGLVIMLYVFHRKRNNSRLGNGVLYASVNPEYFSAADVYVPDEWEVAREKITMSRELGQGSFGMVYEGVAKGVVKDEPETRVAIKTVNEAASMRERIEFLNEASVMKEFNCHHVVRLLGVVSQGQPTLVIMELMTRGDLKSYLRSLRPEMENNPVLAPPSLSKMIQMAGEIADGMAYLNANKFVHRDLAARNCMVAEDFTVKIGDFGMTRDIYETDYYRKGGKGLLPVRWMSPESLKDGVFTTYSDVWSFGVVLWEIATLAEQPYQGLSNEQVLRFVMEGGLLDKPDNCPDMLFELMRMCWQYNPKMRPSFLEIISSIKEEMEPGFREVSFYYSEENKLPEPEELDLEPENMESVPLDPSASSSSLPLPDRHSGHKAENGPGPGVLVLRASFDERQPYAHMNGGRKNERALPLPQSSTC
Sequence of Calcium/calmodulin-dependent protein kinase type II subunit beta (Homo sapiens) (Q13554 whole entry): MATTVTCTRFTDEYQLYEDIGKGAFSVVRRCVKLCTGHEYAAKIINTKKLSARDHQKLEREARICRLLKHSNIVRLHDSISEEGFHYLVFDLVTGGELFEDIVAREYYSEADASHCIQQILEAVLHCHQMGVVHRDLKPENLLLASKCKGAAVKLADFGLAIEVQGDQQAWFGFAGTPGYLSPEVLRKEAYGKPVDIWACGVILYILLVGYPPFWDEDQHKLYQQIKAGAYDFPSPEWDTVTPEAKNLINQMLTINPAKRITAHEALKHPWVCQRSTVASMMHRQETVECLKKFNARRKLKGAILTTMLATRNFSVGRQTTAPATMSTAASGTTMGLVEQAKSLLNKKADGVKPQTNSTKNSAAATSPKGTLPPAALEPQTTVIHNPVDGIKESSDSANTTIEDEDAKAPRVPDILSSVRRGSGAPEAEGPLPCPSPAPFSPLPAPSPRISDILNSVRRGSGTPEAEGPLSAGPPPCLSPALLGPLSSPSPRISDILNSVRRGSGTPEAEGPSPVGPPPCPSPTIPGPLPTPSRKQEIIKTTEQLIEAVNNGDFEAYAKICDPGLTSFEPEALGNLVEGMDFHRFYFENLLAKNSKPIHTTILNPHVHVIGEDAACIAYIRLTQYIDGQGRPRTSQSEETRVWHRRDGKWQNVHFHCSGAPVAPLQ
Sequence of Homeodomain-interacting protein kinase 2 (Homo sapiens) (Q9H2X6 whole entry, looked up): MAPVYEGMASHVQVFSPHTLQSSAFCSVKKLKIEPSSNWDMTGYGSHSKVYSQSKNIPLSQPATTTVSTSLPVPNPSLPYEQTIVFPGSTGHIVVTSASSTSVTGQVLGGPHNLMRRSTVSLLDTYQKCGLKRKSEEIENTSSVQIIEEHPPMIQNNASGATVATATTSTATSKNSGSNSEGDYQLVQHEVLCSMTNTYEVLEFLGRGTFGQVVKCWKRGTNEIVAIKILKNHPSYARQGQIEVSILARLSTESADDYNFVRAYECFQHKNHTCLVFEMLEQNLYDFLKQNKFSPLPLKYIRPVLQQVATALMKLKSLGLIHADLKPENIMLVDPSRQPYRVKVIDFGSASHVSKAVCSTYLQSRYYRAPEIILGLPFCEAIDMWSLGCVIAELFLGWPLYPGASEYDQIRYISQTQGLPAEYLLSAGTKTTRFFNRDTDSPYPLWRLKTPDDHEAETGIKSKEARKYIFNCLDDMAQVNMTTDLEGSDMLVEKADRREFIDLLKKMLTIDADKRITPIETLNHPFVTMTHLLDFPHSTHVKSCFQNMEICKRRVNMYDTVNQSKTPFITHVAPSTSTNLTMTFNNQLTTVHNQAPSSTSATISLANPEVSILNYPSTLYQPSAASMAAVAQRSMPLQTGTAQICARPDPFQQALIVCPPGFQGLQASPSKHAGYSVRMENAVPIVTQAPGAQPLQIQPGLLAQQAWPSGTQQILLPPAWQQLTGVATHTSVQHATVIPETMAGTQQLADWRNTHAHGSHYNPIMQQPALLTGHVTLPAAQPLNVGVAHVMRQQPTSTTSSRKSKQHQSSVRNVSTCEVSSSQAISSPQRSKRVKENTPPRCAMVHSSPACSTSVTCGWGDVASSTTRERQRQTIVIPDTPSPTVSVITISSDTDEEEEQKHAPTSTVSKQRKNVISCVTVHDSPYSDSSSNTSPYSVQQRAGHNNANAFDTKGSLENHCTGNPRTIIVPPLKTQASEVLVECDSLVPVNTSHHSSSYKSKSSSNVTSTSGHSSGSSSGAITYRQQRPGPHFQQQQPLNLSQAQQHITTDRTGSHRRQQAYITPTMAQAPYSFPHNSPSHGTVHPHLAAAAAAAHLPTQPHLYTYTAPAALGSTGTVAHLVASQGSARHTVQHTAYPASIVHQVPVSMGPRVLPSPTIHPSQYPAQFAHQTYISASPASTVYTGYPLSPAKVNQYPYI
Sequence of Receptor tyrosine-protein kinase erbB-2 (Homo sapiens) (P04626 whole entry): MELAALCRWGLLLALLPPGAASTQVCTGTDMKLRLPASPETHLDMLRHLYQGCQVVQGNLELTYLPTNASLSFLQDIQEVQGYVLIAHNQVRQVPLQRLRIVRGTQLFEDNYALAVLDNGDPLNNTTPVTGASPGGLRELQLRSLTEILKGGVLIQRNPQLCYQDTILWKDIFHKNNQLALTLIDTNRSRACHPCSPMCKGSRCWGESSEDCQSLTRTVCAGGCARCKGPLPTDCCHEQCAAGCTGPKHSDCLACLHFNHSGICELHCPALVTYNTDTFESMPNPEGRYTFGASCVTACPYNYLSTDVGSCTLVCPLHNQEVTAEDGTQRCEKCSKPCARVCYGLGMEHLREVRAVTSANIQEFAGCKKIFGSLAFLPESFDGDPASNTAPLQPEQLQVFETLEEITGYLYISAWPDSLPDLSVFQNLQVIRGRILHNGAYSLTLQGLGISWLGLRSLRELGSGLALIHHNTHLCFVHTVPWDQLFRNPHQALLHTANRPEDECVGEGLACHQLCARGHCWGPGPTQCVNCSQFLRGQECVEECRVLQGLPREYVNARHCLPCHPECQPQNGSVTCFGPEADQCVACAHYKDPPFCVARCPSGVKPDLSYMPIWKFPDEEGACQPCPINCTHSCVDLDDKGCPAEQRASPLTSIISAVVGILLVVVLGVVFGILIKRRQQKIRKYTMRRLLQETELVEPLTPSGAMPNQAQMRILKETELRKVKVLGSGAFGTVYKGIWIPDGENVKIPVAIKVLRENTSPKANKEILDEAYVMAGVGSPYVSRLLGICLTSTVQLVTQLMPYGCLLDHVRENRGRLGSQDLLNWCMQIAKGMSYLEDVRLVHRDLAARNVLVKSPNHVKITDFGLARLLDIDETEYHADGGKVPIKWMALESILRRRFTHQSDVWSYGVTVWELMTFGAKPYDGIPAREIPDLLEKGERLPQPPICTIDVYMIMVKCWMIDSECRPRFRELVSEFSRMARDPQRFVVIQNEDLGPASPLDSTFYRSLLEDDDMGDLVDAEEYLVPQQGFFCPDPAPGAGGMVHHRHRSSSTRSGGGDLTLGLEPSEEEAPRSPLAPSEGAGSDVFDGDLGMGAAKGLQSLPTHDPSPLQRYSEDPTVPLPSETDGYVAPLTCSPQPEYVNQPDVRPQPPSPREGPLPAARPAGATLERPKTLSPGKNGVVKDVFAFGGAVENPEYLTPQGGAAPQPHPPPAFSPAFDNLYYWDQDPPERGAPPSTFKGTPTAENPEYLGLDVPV

For the molecule `O=C(N[C@@H](C1CC1)C(F)(F)F)c1cc(-c2cnn3cc(-c4ccc(F)cc4)cnc23)cs1`, the inhibition in [1], in [2], in [5] and in test [6] was 0% each time. Further, the values for the fold change (FC) in test [3] and in [4] were 0 and 0.07, respectively.
With `CNC(=O)c1ccccc1Oc1nc(Nc2cc(OC)c(OC)c(OC)c2)ncc1Br`, the inhibition in [7] turned out to be 3%.
Take `CC(C)[C@H](NC(=O)c1cc(-c2cnn3cc(-c4ccc(OCCN5CCCCC5)cc4)cnc23)cs1)C(F)(F)F`: the inhibition in test [8] came to 3%; in test [9] it was 0%; in test [10], 10%; in test [12], 4%. The fold change (FC) in [11] turned out to be 0.

For the origin of these results see ChEMBL document CHEMBL5653631, “A Potent and Selective ULK1 Inhibitor Suppresses Autophagy and Sensitizes Cancer Cells to Nutrient Stress” (iScience, 2018).
